The list is not random: actives were taken first. Their share in the collection is about 2.5%.
SR-BI DiI-HDL act: activators of SR-BI mediated DiI-HDL uptake, primary screen, ldlA[mSR-BI] CHO cells, DiI fluorescence. 3 h; 100 = double the neutral-control signal. activation, % at 12.5 µM. hit rate 0.096% among 320,000;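 active means mean replicate activation of at least 60% and every replicate at or above 60%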;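 further: 0% = median plate neutral-control signal and 100% = twice that signal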
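Assay system: CHO ldlA[mSR-BI] cells, LDL receptor-null, SR-BI overexpressing; medium: Ham's F12 with 0.5% BSA, HEPES 25 mM, pH 7.4; also added: DiI-HDL 10 µg/mL; timing: 3 h uptake period with compound, 37 °C; signal: DiI fluorescence, bottom read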
H9c2 TAG inh: inhibitors of triacylglycerol accumulation, primary screen, cell-based, uHTS, fluorescence, H9c2 | H9c2 cells, Nile Red lipid (TAG) fluorescence; cells loaded with 200 µM oleic acid | inhibition, % at 12.5 µM | hit rate 0.66% among 230,000;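 active means pattern-corrected inhibition of lipid staining of at least 50% with the nuclear-stain viability signal not falling by more than 50%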;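 further: 0% = DMSO wells and 100% = triacsin C control wells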
SMARCA2 act: SMARCA2 (BRM) function activators, primary screen, cell-based, luminescence, high throughput | MG213 cells, MMTV-luciferase reporter, dexamethasone, overnight | hit rate 1% among 370,000 | activation, % at 9.1 µM; in the data active means activation above about 7.8%;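 further: 0% = vehicle wells and 100% = reference activator wells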
SR-BI HDL uptake: inhibitors of SR-BI mediated HDL lipid uptake, primary screen, ldlA[mSR-BI] cells, fluorescence, single point; ldlA[mSR-BI] CHO cells, DiI-HDL uptake fluorescence, 3 h; Scavenger receptor class B member 1 (Mus musculus), Q61009; hit rate 0.96% among 320,000; inhibition, % at 12.5 µM;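 active means mean replicate inhibition of at least 70% and a set share of replicates each scoring 70 or more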;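 further: 0% = median of neutral control wells and 100% = median of positive control wells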
Target sequence (Q61009 whole entry, looked up): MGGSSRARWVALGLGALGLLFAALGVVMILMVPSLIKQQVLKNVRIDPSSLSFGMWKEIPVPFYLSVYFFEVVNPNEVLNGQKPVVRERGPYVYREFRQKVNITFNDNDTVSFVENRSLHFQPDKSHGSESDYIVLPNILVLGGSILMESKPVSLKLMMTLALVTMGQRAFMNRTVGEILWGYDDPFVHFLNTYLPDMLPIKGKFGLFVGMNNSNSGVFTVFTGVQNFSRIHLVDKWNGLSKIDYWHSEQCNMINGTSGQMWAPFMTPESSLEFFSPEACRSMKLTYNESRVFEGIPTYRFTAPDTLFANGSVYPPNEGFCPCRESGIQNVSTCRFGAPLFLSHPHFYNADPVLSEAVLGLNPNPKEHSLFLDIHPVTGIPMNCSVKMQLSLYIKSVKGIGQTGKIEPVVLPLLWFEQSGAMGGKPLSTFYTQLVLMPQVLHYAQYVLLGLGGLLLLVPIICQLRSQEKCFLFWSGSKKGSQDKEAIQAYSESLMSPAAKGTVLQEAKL
Vif inh: HIV Vif self-association inhibitors, primary screen, imaging, HEK293T, single point. HEK293T cells, Vif self-association by quenched fluorescence, 24 h. inhibition, % at 7.49 µM. hit rate 0.35% among 340,000; in the data active means inhibition above about 50%, passing the limit was not always enough
SMARCA2 conf: SMARCA2 (BRM) function activators, confirmation, cell-based, luminescence, triplicate; shares compounds with SMARCA2 act; MG213 cells, MMTV-luciferase with dexamethasone, overnight; MG213 cells expressing E1A, Rb sequestered; DMSO wells 0%, reference activator 100%; activation, % at 9.1 µM; hit rate 30% among 3,500;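 active means activation above its plate's cutoff, the mean activation of tested wells plus 3 SD, cut at about 7.9% in these data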
VP16 Luc act: GAL4-VP16 luciferase reporter activation, counter-screen for SMARCA2 (BRM) activator project, cell-based, pG5luc, luminescence, high throughput | shares compounds with SMARCA2 act | HEK293 GAL4-VP16 pG5luc reporter; scaled: DMSO wells 0%, SAHA wells 100% | activation, % at 9.1 µM | hit rate 41% among 3,500;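 active means activation above the solvent-only control well mean plus 3 SD, averaged across control plates, cut at about 5.2% in these data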
Starred values were filed as active, the others as inactive; x = no result shown.

SMILES | SR-BI DiI-HDL act | H9c2 TAG inh | SMARCA2 act | SR-BI HDL uptake | Vif inh | SMARCA2 conf | VP16 Luc act
O=C(Nc1nnc(-c2cccnc2)s1)c1cnc2ccccc2c1 | x | x | 8.0* | x | x | 5.6 | 3.0
Cc1ccc(-c2c(NC(=O)Nc3ccccc3)nc3ncccn23)cc1 | x | x | 1.7 | x | x | x | x
CCOC(=O)c1cnc(SCC(=O)c2ccccc2)nc1N | 22.3 | x | 14.1* | -22.3 | -4.4 | 13.5* | 9.0*
CCOC(=O)C1(Cc2ccccc2C)CCCN(C(=O)c2ccc(C(C)=O)s2)C1 (stereo not given) | x | 1.4 | 2.1 | x | 6.5 | x | x
CCOC(=O)C1=C[C@@H](C(C)(C)C)N(S(=O)(=O)c2ccc([N+](=O)[O-])cc2)[C@H]1c1ccccc1Cl | x | x | -3.7 | x | x | x | x
CCCNC(=O)Nc1ccc2c(c1)C(=O)N(C)[C@H]1CC[C@@H](CC(=O)OC)O[C@H]1CO2 | x | x | -1.0 | x | x | x | x
CC(=O)Nc1ccc(-c2nc3c(C)cccc3[nH]2)cc1 | 7.6 | -7.6 | 12.5* | -7.6 | 3.4 | 19.9* | 16.8*
O=C(O)c1ccc(NC(CSCc2ccc(F)cc2)C(=O)O)c([N+](=O)[O-])c1 (stereo not given) | 9.9 | x | -1.7 | -9.9 | 6.1 | x | x
CCc1ccc(S(=O)(=O)NCCc2cn3cccc(C)c3n2)s1 | -7.7 | x | 8.1* | 7.7 | 0.1 | -0.4 | 0.0
O=C(CSc1oc(-c2ccc(F)cc2)nc1S(=O)(=O)c1ccccc1)NCC1CCCO1 (stereo not given) | 2.3 | -0.2 | 8.2* | -2.3 | -1.9 | 0.4 | -0.9
COc1ccc(-c2nc(C#N)c(NCc3ccccc3Cl)o2)cc1OC | -36.8 | x | 4.1 | 36.8 | -2.4 | x | x
CC(C)(C)SCCNC(=O)COc1ccccc1 | 9.1 | x | 4.3 | -9.1 | -1.6 | x | x
COc1cccc(CNC(=O)[C@H]2CCCN2C(=O)C2CCCN2C(=O)c2ccc(OC)c(F)c2)c1 (stereo not given in full) | x | x | -3.8 | x | x | x | x
O=c1ccsc2ccccc12 | x | 7.4 | -1.6 | x | -0.3 | x | x
Cc1ccc(Nc2nc(N)nc(CC#N)n2)cc1 | 7.9 | x | 12.1* | -7.9 | -2.5 | 7.6 | 6.6*
O=C(c1ccncc1F)N1CCC(n2nnc3ncccc32)CC1 | x | x | 8.1* | x | x | -0.2 | -0.7
O=C(COc1ccccc1/C=C\c1[nH]c(=O)[nH]c(=O)c1[N+](=O)[O-])Nc1ccccc1 | 0.2 | -1.7 | 10.7* | -0.2 | 6.3 | 13.5* | 2.1
CC(C)CC(=O)NC(=S)N1CCN(c2ccc([N+](=O)[O-])cc2Cl)CC1 | -36.9 | x | 0.9 | 36.9 | -11.2 | x | x
Cc1nn(Cc2c(F)c(F)c(F)c(F)c2F)c(C)c1NC(=O)c1cccc(COc2ccccc2Cl)c1 | -59.2 | x | 13.1* | 59.2 | 14.2 | 3.6 | 13.2*
Cc1ccc(Nc2ncc3c(n2)CC(C)CC3=O)c(C)c1 (stereo not given) | 6.3 | 1.1 | 8.2* | -6.3 | -3.9 | 8.3* | 3.7
COC(=O)C1=C(C)N(Cc2ccccc2C(F)(F)F)C(=NCc2ccc(C(F)(F)F)cc2)NC1CCc1ccccc1 (stereo not given) | x | x | -6.5 | x | x | x | x
O=[N+]([O-])c1cc([N+](=O)[O-])c(Oc2cccnc2Br)cc1NN1CCCCC1 | 21.2 | 6.1 | 0.2 | -21.2 | -8.6 | x | x
CCOc1cc2c(C)cc(=O)oc2cc1Cl | -10.4 | x | 9.9* | 10.4 | 1.1 | -1.3 | -2.0
O=C(CNC(=O)c1ccc(Br)cc1)N/N=C/c1cccnc1 | 10.3 | x | 10.2* | -10.3 | -0.2 | 0.8 | 1.4
Fc1ccc(-c2ccc3c(n2)CCCN3Cc2ccccc2C(F)(F)F)cc1 | x | x | -5.0 | x | x | x | x
SMILES | SR-BI DiI-HDL act | H9c2 TAG inh | SMARCA2 act | SR-BI HDL uptake | Vif inh | SMARCA2 conf | VP16 Luc act
COc1cc(Cl)ccc1OCc1cc(C(=O)N(C)C2CCOC2)no1 (stereo not given) | 0.5 | x | 8.7* | -0.5 | -2.2 | 5.1 | 3.9
CC1(C)CC(=O)C/C(=N\NC(=O)Cc2ccccc2)C1 | 25.0 | x | 10.1* | -25.0 | 4.6 | 1.2 | 0.9
CCCCc1c(-c2ccccc2OC)ncn1Cc1cccc(OC)c1 | x | x | -6.4 | x | x | x | x
COc1ccc(C(=O)Nc2nc3ccccc3[nH]2)cc1OC | -13.9 | x | 10.5* | 13.9 | 2.1 | 6.1 | 10.2*
COc1ccc(Nc2nc(-c3ccccc3)nc3ccccc23)cc1 | -50.4 | x | -0.6 | 50.4 | 5.6 | x | x
CC1CCN(C(=O)Cn2nnc(-c3ccccc3)n2)CC1 | 1.6 | x | 7.7 | -1.6 | -3.6 | x | x
O=C(Nc1ccccc1)c1nccn1Cc1ccc(F)cc1 | 15.3 | x | 9.9* | -15.4 | -6.8 | 3.5 | 3.0
Cc1ccc(NCCC(=O)c2cccc([N+](=O)[O-])c2)cc1 | -8.0 | x | 9.4* | 8.0 | -8.3 | 8.0* | 1.4
COC(=O)c1ccc2[nH]c(C(C)(C)O)c(C)c2c1 | -19.9 | 7.3 | 8.2* | 19.9 | 2.6 | 3.2 | 5.1
CC(C)N1C(=O)N(c2cccc(Cl)c2)C(C)(O)CC1(C)C (stereo not given) | 11.7 | x | -1.8 | -11.7 | 8.4 | x | x
CCOC(=O)/C=C1\CC(C(=O)OCC)Oc2c(OC)cccc21 (stereo not given) | -14.1 | -5.0 | 9.6* | 14.1 | -1.9 | -3.4 | 1.1
COC(=O)[C@]12C[C@H](CC(=O)N3CCCC3)C(=O)N(Cc3ccc4c(c3)OCO4)C1=C[C@H](COCc1ccccc1)O[C@@H]2C | x | x | -5.4 | x | x | x | x
C#CCOc1ccc(Cl)cc1/C=N/O | 5.0 | x | 1.7 | -5.0 | 0.9 | x | x
CN1CCCCC(NC(=O)c2ccc(Cl)cc2Cl)C1=O (stereo not given) | x | x | 0.5 | x | x | x | x
CCOC(=O)c1sc(-c2ccccc2)cc1N | 3.0 | x | 9.0* | -3.0 | 17.6 | 6.3 | 6.4*
S=C(NC1CCCC1)N1CCOCC1 | -11.7 | x | 8.2* | 11.7 | 1.6 | -1.7 | 1.8
COc1cccc(C(=O)O/N=C(\N)CS(=O)(=O)c2ccccc2)c1 | 21.0 | 0.9 | 12.0* | -21.0 | 2.8 | 2.2 | 1.9
Cc1ccccc1-c1nnc(SCc2ccccc2)o1 | 6.1 | -63.0 | 13.0* | -6.1 | -15.0 | 6.6 | 4.6
Cc1cc(C)c(C2=NOC3c4ccccc4OCC23)c(C)c1 (stereo not given) | x | x | -2.9 | x | x | x | x
COc1ccc(NC2CCCN(C(=O)CN3C(=O)c4ccccc4C3=O)C2)cc1OC (stereo not given) | -1.8 | x | 8.0* | 1.8 | 5.1 | -5.0 | 1.0
O=C(Nc1cccc(Cl)c1)c1nc[nH]c1C(=O)NCc1ccccc1 | 2.2 | -48.7 | 1.3 | -2.2 | 3.7 | x | x
